{
  "source": "ChEMBL document CHEMBL3091448",
  "about": "“Identification of potent and selective cathepsin S inhibitors containing different central cyclic scaffolds” (J Med Chem, 2013)",
  "key": {"A20": {"system": "A20", "assay": "Inhibition of ovalbumin-induced antigen presentation in mouse A20 cells treated 1 hr before ovalbumin addition incubated for 16 hrs followed by co-cultured with DO10.10 T-cell hybridoma cells for 24 hrs assessed as IL-2 production by luminex single-bead analysis", "assay_type": "functional, cell-based", "in_short": "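A20 cells were seeded at 3 × 10⁵/mL and preincubated with compound for 1 h. Ovalbumin was then added (5 mg/mL final) for 16 h. Cells were washed three times with PBS, then DO10.10 T-cell hybridoma cells (2 × 10⁵/mL) were added. After 24 h, IL-2 was quantified by Luminex single-bead assay using two anti-IL-2 antibodies. IC50 is the mean of ≥2 independent experiments.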"}, "Cathepsin B": {"target": "Cathepsin B (Homo sapiens, UniProt P07858)", "assay": "Inhibition of human cathepsin-B using Z-Val-Val-Arg-AMC as substrate up to 20 mins by fluorescence assay", "in_short": "(§1)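 Fluorogenic quenched-peptide cleavage assay. Enzymes at 1 nM in 100 mM potassium phosphate pH 6.5, 5 mM EDTA-Na, 0.001% Triton X-100 and 5 mM DTT. Enzyme was added to the compound dilutions, then 20 μM substrate started the reaction: Z-Val-Val-Arg-AMC, or Z-Leu-Arg-AMC for CatK. Fluorescence (ex 360/em 465 nm) was read over 20 min. IC50 is the mean of ≥2 independent experiments.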"}, "Cathepsin S [1]": {"target": "Cathepsin S (Homo sapiens, UniProt P25774)", "sequence (P25774 whole entry)": "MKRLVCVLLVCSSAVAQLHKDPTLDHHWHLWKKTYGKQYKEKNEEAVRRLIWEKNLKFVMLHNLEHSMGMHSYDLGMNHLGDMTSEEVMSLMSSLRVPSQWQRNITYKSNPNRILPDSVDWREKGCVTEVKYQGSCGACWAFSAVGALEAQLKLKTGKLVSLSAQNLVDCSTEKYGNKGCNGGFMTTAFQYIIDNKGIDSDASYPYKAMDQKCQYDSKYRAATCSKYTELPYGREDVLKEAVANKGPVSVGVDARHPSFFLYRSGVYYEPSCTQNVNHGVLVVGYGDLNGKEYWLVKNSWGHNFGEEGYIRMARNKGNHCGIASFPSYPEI", "assay": "Inhibition of human cathepsin-S using Z-Val-Val-Arg-AMC as substrate up to 20 mins by fluorescence assay", "in_short": "as §1"}, "Procathepsin L": {"target": "Procathepsin L (Homo sapiens, UniProt P07711)", "sequence (P07711 whole entry)": "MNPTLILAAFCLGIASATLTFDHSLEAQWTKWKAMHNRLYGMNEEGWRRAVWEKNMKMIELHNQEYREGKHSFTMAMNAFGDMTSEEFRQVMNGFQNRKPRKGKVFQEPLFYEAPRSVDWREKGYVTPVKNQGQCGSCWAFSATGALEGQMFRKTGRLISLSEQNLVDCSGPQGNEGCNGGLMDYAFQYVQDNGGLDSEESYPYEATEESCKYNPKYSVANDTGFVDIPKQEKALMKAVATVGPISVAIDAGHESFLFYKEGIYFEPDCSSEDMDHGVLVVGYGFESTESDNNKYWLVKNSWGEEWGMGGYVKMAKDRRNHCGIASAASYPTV", "assay": "Inhibition of human cathepsin-L using Z-Val-Val-Arg-AMC as substrate up to 20 mins by fluorescence assay", "in_short": "as §1"}, "Cathepsin K": {"target": "T1, Cathepsin K (Homo sapiens, UniProt P43235)", "T1 sequence (P43235 whole entry)": "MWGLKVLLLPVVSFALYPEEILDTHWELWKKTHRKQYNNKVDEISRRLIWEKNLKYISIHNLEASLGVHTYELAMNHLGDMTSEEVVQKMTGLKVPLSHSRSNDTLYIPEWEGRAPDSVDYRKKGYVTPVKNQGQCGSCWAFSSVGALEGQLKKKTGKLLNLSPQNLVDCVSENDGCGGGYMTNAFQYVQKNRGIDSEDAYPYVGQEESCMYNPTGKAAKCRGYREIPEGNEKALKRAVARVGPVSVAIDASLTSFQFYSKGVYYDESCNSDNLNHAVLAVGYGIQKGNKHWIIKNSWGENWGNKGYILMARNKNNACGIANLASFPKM", "assay": "Inhibition of human cathepsin-K using Z-Leu-Arg-AMC as substrate up to 20 mins by fluorescence assay", "in_short": "as §1"}, "Homo sapiens": {"species_on_record": "Homo sapiens", "assay": "Selectivity ratio of IC50 for human cathepsin-K to IC50 for human cathepsin-S"}, "[2]": {"assay": "Effective permeability of the compound by PAMPA", "assay_type": "ADME", "conditions": "read-out: Peff"}, "Cathepsin S [3]": {"target": "Cathepsin S (Mus musculus, UniProt O70370)", "sequence (O70370 whole entry)": "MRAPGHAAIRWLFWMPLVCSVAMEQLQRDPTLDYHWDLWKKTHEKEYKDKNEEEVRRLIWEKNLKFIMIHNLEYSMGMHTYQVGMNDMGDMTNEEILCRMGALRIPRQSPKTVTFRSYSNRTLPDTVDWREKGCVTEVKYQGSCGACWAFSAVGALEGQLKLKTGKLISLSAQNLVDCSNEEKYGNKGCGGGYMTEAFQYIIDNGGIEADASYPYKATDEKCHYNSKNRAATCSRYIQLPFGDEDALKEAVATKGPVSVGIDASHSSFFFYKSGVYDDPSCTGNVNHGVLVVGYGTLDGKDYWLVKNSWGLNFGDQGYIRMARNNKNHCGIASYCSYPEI", "assay": "Inhibition of mouse cathepsin-S using Z-Val-Val-Arg-AMC as substrate up to 20 mins by fluorescence assay", "in_short": "as §1"}},
  "data": [
    {"compound": "CN1CCN(C(=O)[C@@H]2C[C@H](S(=O)(=O)c3ccccc3)C[C@H]2C(=O)NC2(C#N)CC2)CC1", "values": [
      {"measurement": "IC50", "setting": "A20", "result": 0.017, "unit": "µM"},
      {"measurement": "IC50", "setting": "Cathepsin B", "result": 6.4, "unit": "µM"},
      {"measurement": "IC50", "setting": "Cathepsin S [1]", "result": 0.002, "unit": "µM"},
      {"measurement": "IC50", "setting": "Procathepsin L", "result": 4.7, "unit": "µM"},
      {"measurement": "IC50", "setting": "Cathepsin K", "result": "> 25", "unit": "µM"}
    ]},
    {"compound": "COc1ccc(C(C#N)NC(=O)[C@@H]2CCCC[C@@H]2NC(=O)/C=C/c2ccccc2)cc1OC", "note": "(some centres not stated)", "values": [
      {"measurement": "IC50", "setting": "Cathepsin S [1]", "result": 0.64, "unit": "µM"},
      {"measurement": "IC50", "setting": "Cathepsin K", "result": 0.016, "unit": "µM"}
    ]},
    {"compound": "N#CCNC(=O)[C@@H]1CC(F)(F)C[C@H]1C(=O)N1CCOCC1", "values": [
      {"measurement": "IC50", "setting": "A20", "result": 0.925, "unit": "µM"},
      {"measurement": "IC50", "setting": "Cathepsin S [1]", "result": 0.83, "unit": "µM"},
      {"measurement": "Ratio IC50", "setting": "Homo sapiens", "result": 1},
      {"measurement": "IC50", "setting": "Cathepsin K", "result": 0.855, "unit": "µM"}
    ]},
    {"compound": "N#CC1(NC(=O)[C@@H]2C[C@@H](S(=O)(=O)c3ccccc3)C[C@H]2C(=O)N2CCOCC2)CCC1", "values": [
      {"measurement": "IC50", "setting": "A20", "result": 0.236, "unit": "µM"},
      {"measurement": "IC50", "setting": "Cathepsin B", "result": "> 25", "unit": "µM"},
      {"measurement": "IC50", "setting": "Procathepsin L", "result": "> 25", "unit": "µM"},
      {"measurement": "IC50", "setting": "Cathepsin K", "result": "> 25", "unit": "µM"}
    ]},
    {"compound": "N#CCNC(=O)[C@@H]1CN(S(=O)(=O)c2ccccc2C(F)(F)F)C[C@H]1C(=O)N1CCOCC1", "values": [
      {"measurement": "IC50", "setting": "A20", "result": 0.118, "unit": "µM"},
      {"measurement": "IC50", "setting": "Cathepsin S [1]", "result": 0.018, "unit": "µM"},
      {"measurement": "Ratio IC50", "setting": "Homo sapiens", "result": "> 1000"},
      {"measurement": "IC50", "setting": "Cathepsin K", "result": "> 25", "unit": "µM"}
    ]},
    {"compound": "N#CC1(NC(=O)[C@@H]2C[C@@H](S(=O)(=O)c3ccccc3)C[C@H]2C(=O)N2CCOCC2)CC1", "values": [
      {"measurement": "IC50", "setting": "A20", "result": 0.012, "unit": "µM"},
      {"measurement": "IC50", "setting": "Cathepsin B", "result": 8.5, "unit": "µM"},
      {"measurement": "IC50", "setting": "Procathepsin L", "result": 12.2, "unit": "µM"},
      {"measurement": "IC50", "setting": "Cathepsin K", "result": 29.7, "unit": "µM"}
    ]},
    {"compound": "CC(C)(C#N)NC(=O)[C@@H]1C[C@@H](S(=O)(=O)c2ccccc2)C[C@H]1C(=O)N1CCOCC1", "values": [
      {"measurement": "IC50", "setting": "A20", "result": 0.043, "unit": "µM"},
      {"measurement": "IC50", "setting": "Cathepsin B", "result": "> 25", "unit": "µM"},
      {"measurement": "IC50", "setting": "Cathepsin S [1]", "result": 0.003, "unit": "µM"},
      {"measurement": "IC50", "setting": "Procathepsin L", "result": "> 25", "unit": "µM"},
      {"measurement": "IC50", "setting": "Cathepsin K", "result": "> 25", "unit": "µM"}
    ]},
    {"compound": "N#CC1(NC(=O)[C@@H]2C[C@@H](S(=O)(=O)c3ccccc3)C[C@H]2C(=O)N2CCC2)CC1", "values": [
      {"measurement": "IC50", "setting": "A20", "result": 0.044, "unit": "µM"},
      {"measurement": "IC50", "setting": "Cathepsin B", "result": 39.4, "unit": "µM"},
      {"measurement": "IC50", "setting": "Cathepsin S [1]", "result": 0.01, "unit": "µM"},
      {"measurement": "IC50", "setting": "Procathepsin L", "result": 33.6, "unit": "µM"},
      {"measurement": "IC50", "setting": "Cathepsin K", "result": "> 25", "unit": "µM"}
    ]},
    {"compound": "N#CC1(NC(=O)[C@@H]2C[C@@H](S(=O)(=O)c3ccccc3)C[C@H]2C(=O)N2CCS(=O)(=O)CC2)CC1", "values": [
      {"measurement": "IC50", "setting": "A20", "result": 0.816, "unit": "µM"},
      {"measurement": "IC50", "setting": "Cathepsin B", "result": 38, "unit": "µM"},
      {"measurement": "Papp", "setting": "[2]", "result": 0.2, "unit": "×10⁻⁶ cm/s"},
      {"measurement": "IC50", "setting": "Cathepsin S [1]", "result": 0.004, "unit": "µM"},
      {"measurement": "IC50", "setting": "Procathepsin L", "result": 15.8, "unit": "µM"},
      {"measurement": "IC50", "setting": "Cathepsin K", "result": "> 25", "unit": "µM"}
    ]},
    {"compound": "N#CC1(NC(=O)[C@@H]2C[C@@H](S(=O)(=O)c3ccccc3)C[C@H]2C(=O)N2CC3(COC3)C2)CC1", "values": [
      {"measurement": "IC50", "setting": "A20", "result": 0.248, "unit": "µM"},
      {"measurement": "IC50", "setting": "Cathepsin B", "result": 29.7, "unit": "µM"},
      {"measurement": "IC50", "setting": "Procathepsin L", "result": 22.2, "unit": "µM"},
      {"measurement": "IC50", "setting": "Cathepsin K", "result": "> 25", "unit": "µM"}
    ]},
    {"compound": "CC1CCN(C(=O)[C@@H]2C[C@H](S(=O)(=O)c3ccccc3)C[C@H]2C(=O)NC2(C#N)CC2)CC1", "values": [
      {"measurement": "IC50", "setting": "A20", "result": 0.002, "unit": "µM"},
      {"measurement": "IC50", "setting": "Cathepsin B", "result": 0.7, "unit": "µM"},
      {"measurement": "Papp", "setting": "[2]", "result": 4.6, "unit": "×10⁻⁶ cm/s"},
      {"measurement": "IC50", "setting": "Procathepsin L", "result": 1.9, "unit": "µM"},
      {"measurement": "IC50", "setting": "Cathepsin K", "result": "> 25", "unit": "µM"}
    ]},
    {"compound": "N#CC1(NC(=O)[C@@H]2C[C@@H](S(=O)(=O)c3ccccc3)C[C@H]2C(=O)N2CCNCC2)CC1", "values": [
      {"measurement": "IC50", "setting": "A20", "result": 1.34, "unit": "µM"},
      {"measurement": "IC50", "setting": "Cathepsin B", "result": 13.3, "unit": "µM"},
      {"measurement": "IC50", "setting": "Procathepsin L", "result": 2.6, "unit": "µM"},
      {"measurement": "IC50", "setting": "Cathepsin K", "result": "> 25", "unit": "µM"}
    ]},
    {"compound": "N#CC1(NC(=O)[C@@H]2C[C@@H](S(=O)(=O)c3ccccc3)CN2C(=O)c2ccccc2)CC1", "values": [
      {"measurement": "IC50", "setting": "A20", "result": 0.217, "unit": "µM"},
      {"measurement": "IC50", "setting": "Cathepsin S [3]", "result": 0.029, "unit": "µM"},
      {"measurement": "IC50", "setting": "Cathepsin B", "result": "> 25", "unit": "µM"},
      {"measurement": "IC50", "setting": "Cathepsin S [1]", "result": 0.013, "unit": "µM"},
      {"measurement": "IC50", "setting": "Procathepsin L", "result": "> 25", "unit": "µM"},
      {"measurement": "IC50", "setting": "Cathepsin K", "result": "> 25", "unit": "µM"}
    ]},
    {"compound": "N#CC1(NC(=O)[C@@H]2C[C@@H](S(=O)(=O)c3ccccc3)C[C@H]2C(=O)Nc2ccc(F)cc2)CC1", "values": [
      {"measurement": "IC50", "setting": "A20", "result": 0.391, "unit": "µM"},
      {"measurement": "IC50", "setting": "Cathepsin B", "result": "> 25", "unit": "µM"},
      {"measurement": "IC50", "setting": "Cathepsin S [1]", "result": 0.026, "unit": "µM"},
      {"measurement": "IC50", "setting": "Procathepsin L", "result": "> 25", "unit": "µM"},
      {"measurement": "IC50", "setting": "Cathepsin K", "result": "> 25", "unit": "µM"}
    ]},
    {"compound": "N#CCNC(=O)[C@@H]1CN(S(=O)(=O)c2ccccc2Cl)C[C@H]1C(=O)N1CCOCC1", "values": [
      {"measurement": "IC50", "setting": "A20", "result": 0.208, "unit": "µM"},
      {"measurement": "IC50", "setting": "Cathepsin S [1]", "result": 0.012, "unit": "µM"},
      {"measurement": "Ratio IC50", "setting": "Homo sapiens", "result": "> 1000"},
      {"measurement": "IC50", "setting": "Cathepsin K", "result": "> 25", "unit": "µM"}
    ]}
  ]
}
